One series has as its target T1, h-NPP1 (Homo sapiens, UniProt P22413).
T1 sequence (P22413 1-925): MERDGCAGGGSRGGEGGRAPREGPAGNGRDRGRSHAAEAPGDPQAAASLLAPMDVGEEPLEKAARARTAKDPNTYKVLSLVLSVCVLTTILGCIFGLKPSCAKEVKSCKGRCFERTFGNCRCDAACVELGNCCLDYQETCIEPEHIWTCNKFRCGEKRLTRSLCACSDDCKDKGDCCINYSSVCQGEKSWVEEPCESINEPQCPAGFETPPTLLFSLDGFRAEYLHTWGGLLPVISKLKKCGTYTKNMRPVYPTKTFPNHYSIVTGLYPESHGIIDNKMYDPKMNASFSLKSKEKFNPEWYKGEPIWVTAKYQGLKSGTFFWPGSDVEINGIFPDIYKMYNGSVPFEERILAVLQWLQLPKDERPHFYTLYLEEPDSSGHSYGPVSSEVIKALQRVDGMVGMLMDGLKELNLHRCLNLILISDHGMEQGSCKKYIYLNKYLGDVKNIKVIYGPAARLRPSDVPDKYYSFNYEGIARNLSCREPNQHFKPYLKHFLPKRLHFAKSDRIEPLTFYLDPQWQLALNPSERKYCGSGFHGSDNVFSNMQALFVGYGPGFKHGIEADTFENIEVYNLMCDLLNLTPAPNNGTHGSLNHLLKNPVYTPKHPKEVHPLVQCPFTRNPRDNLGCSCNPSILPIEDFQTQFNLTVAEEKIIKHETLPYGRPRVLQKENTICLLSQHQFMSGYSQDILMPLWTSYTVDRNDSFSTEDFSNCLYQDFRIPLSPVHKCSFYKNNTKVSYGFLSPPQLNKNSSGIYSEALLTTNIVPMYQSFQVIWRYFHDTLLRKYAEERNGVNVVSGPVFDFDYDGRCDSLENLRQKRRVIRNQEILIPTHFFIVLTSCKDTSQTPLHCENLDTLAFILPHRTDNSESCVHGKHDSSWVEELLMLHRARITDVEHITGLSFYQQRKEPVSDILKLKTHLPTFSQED
Put plainly: h-NPP1 activity assay. The format is biochemical. To be noted: for inhibition at 100 µM: read-out: % Inhibition h-NPP1.

In the next series the test system is h-NTPDases. Put plainly: h-NTPDase activity assay, all four isoenzymes. The format is biochemical, human. Summed up:
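Human NTPDase1, -2, -3 or -8 came from COS-7 cells transfected with plasmids via Lipofectamine, harvested at 44–48 h, sonicated and cleared of nuclei, with protein measured by Bradford. Enzyme per well was 12, 37, 43 or 63 ng respectively. Compound (0.1 mM final) was pre-incubated 10 min at 37 °C in 50 mM Tris–HCl, 5 mM CaCl2, pH 7.4. The reaction was started with ATP (100 µM), run 15 min, and stopped with malachite green; Pi was read at 630 nm.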

A further series addresses T2, h-NTPDase1 (Homo sapiens, UniProt P49961).
T2 sequence (P49961 1-510): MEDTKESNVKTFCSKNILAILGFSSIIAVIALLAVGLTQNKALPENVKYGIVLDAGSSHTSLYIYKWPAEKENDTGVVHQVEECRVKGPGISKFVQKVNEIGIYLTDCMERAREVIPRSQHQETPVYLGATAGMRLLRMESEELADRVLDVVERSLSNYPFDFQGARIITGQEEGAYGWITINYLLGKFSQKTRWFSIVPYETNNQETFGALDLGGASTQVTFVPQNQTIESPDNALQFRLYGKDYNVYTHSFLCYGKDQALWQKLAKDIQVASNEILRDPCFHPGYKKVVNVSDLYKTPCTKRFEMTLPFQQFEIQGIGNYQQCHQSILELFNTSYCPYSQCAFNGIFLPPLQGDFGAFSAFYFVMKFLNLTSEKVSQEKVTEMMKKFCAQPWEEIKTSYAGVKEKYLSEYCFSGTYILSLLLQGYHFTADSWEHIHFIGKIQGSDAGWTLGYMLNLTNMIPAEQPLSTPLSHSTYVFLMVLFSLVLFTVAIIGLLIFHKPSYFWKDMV
Put plainly: h-NTPDase activity assay. The note with it: for inhibition at 100 µM: read-out: % Inhibition h-NTPDase1. The format is biochemical.

The test system of series [1] is MCF-7 breast cancer cells. The series can be described thus: MTT assay. The format is cell-based, human. The note with it: MCF-7, 100 μM, 24 h, 100 µM.
Series [2] has as its system A549 human lung carcinoma cells. Put plainly: Fluorescence microscopy of treated cells. Type of series: cell-based. To be noted: A549, 10 μM, 24 h incubation.

The values that follow come from article PMC13022283 (Scientific Reports, 2026).

The structures appear in SMILES notation. Entries after “also recorded” stand apart in the source; their conditions may differ.

For the compound `O=C(Nc1ccc(I)cc1)c1ccc2ncccc2c1` [Compound 4k, N-(4-Iodophenyl)quinoline-6-carboxamide], on h-NPP1, the half-maximal inhibitory concentration (IC50) was found to be 110 ± 20 nM and the inhibition at 100 µM was found to be 67.7%. Further, the “activity against all four h-NTPDase isoenzymes” value (“activity” below) with h-NTPDases is given as “poor activity”. The inhibition at 100 µM on h-NTPDase1 was 33.8%. The “% Viability” value in series [1] is reported as 43.1%.

For the compound `O=C(NCc1ccc(F)cc1)c1ccc2ncccc2c1` [Compound 4b, N-(4-fluorobenzyl)quinoline-6-carboxamide], the inhibition at 100 µM at h-NPP1 came to 44.8%. For the same compound, at h-NTPDase1, the midpoint of inhibition, the IC50, lay at 3460 ± 490 nM and the inhibition at 100 µM turned out to be 68.9%.

As for `Cc1ccc(F)cc1NC(=O)c1ccc2ncccc2c1` [Compound 4l, N-(5-fluoro 2-methylphenyl)quinoline-6-carboxamide], the inhibition at 100 µM on h-NPP1 turned out to be 29.4%; on h-NTPDase1, 32.4%. In addition, the “activity” value with h-NTPDases was “poor activity”.

With `O=C(Nc1ccccc1I)c1ccc2ncccc2c1` [Compound 4h, N-(2-iodophenyl)quinoline-6-carboxamide], the results for the inhibition at 100 µM at h-NPP1 and at h-NTPDase1 were 33.9% and 18.4%, respectively.

Turning to `O=C(Nc1ccc(F)cc1F)c1ccc2ncccc2c1` [Compound 4e, N-(2,4 difluorophenyl)quinoline-6-carboxamide], the inhibition at 100 µM on h-NPP1 is 34.6%; on h-NTPDase1, 32.6%. In the series with h-NTPDases, the “activity” value was “poor activity; also recorded: inactive”.

As to `Cc1ccc(CNC(=O)c2ccc3ncccc3c2)cc1` [Compound 4c, N-(4-methylbenzyl)quinoline-6-carboxamide], the inhibition at 100 µM at h-NPP1 came out at 45.2%. Moreover, at h-NTPDase1, the IC50 was found to be 6130 ± 640 nM and the inhibition at 100 µM is 57.7%.

In the case of `O=C(Nc1c(F)cccc1F)c1ccc2ncccc2c1` [Compound 4d, N-(2,6 difluorophenyl)quinoline-6-carboxamide], on h-NPP1, the midpoint of inhibition, the IC50, lay at 730 ± 90 nM and the inhibition at 100 µM is 54.5%. In addition, the inhibition at 100 µM at h-NTPDase1 is 76.1%. In addition, the “cytotoxicity seen in bright-field images” value in series [2] was “no signs of cytotoxicity”.

`O=C(Nc1ccccn1)c1ccc2ncccc2c1` [Compound 4g, N-(pyridin-2-yl)quinoline-6-carboxamide]: the inhibition at 100 µM at h-NPP1 worked out at 43.7%. At h-NTPDase1, inhibition was half-maximal at 610 ± 90 nM (IC50) and the inhibition at 100 µM was 58.5%.
